Hits are enriched below; roughly 3.5% of the tested compounds scored in any of these assays.
MrgX1 antag – antagonists of human MrgX1 receptor; Q96LB2; MRGX1-HEK293 calcium flux, Fluo-4, BAM8-22 antagonism; stronger effect = lower value; B-score at 10 µM; 1.3% of 310,000 active; AID 588676;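 active = calcium-response B-score plate-corrected more than 3 library SD below zero, starting fluorescence within 5 deviations, no agonist response on first addition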;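 also: peak minus trough fluorescence over baseline after final BAM8-22 challenge near maximal dose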
Target sequence (Q96LB2 whole entry, looked up): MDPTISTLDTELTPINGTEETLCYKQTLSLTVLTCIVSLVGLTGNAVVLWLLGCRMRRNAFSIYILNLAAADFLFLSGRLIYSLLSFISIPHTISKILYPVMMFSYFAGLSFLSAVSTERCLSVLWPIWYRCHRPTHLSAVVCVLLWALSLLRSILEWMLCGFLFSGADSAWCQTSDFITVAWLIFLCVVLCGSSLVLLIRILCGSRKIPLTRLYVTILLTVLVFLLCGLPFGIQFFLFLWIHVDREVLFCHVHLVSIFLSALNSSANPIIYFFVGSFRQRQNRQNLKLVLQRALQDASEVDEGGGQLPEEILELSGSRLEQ
RGS4 inh – inhibitors of human RGS4 | AID 463165 | 0.45% of 310,000 active | HEK293 M3R/RGS4 inducible, Fluo-4 calcium flux; stronger effect = higher value; triggered by carbachol at its EC20 | B-score at 10 µM | P49798;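 active = B-score, a plate-corrected calcium signal, over three deviations above library mean, with baseline fluorescence within five deviations of library mean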;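 also: RGS4 expression induced by doxycycline in cells with stable M3 receptor; B-score is computed from the integrated fluorescence ratio over baseline after carbachol; higher B-score means a larger calcium signal and so more RGS4 inhibition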
Target sequence (P49798 whole entry, looked up): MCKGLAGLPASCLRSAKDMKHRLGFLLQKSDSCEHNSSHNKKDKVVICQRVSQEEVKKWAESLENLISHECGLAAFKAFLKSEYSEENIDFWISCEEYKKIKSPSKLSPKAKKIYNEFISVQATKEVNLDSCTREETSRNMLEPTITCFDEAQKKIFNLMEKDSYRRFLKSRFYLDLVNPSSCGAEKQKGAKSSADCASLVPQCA
MrgX1 PAM – human MrgX1 positive allosteric modulation, primary screen | Q96LB2 | MrgX1-HEK293, Fluo-4 calcium flux, FDSS; stronger effect = higher value | B-score at 10 µM | 0.63% of 310,000 active;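 active = plate-corrected calcium response at least 3 library SD above typical, normal starting fluorescence, not activating the receptor alone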;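 also: compound read alongside a low EC10 to EC30 dose of BAM8-22 agonist; peak minus trough fluorescence over baseline measured at the second addition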
MrgX1 agonist – activates human MrgX1 receptor signaling; Q96LB2; MrgX1-HEK293 cells, Fluo-4 calcium fluorescence, agonist mode; stronger effect = higher value; B-score at 10 µM; 0.44% of 310,000 active;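 active = calcium response B-score plate-corrected fluorescence ratio at least 3 library SD, with starting fluorescence B-score inside 5 SD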
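Material: HEK293 cells stably expressing human MrgX1 receptor | Quantity: 15,000 cells per well | Times: Cells plated overnight, dye loaded 0.5 h 37 °C, 0.5 h room temperature | Measured by: Kinetic Fluo-4 NW fluorescence of intracellular calcium | Control set: Positive and negative controls per plate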
RGS4 pot – RGS4 potentiation or activation; HEK293 M3R/inducible RGS4, carbachol calcium flux Fluo4; stronger effect = lower value; B-score at 10 µM; 0.92% of 310,000 active; AID 463111;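 active = B-score of the integrated calcium signal more than 4 SD below the library mean, with starting fluorescence not abnormally high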;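 also: negative B-score means reduced calcium response which marks RGS4 activation or potentiation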
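System: HEK293 FlpIn-TREx cells, stable M3R, doxycycline-inducible RGS4. Timing: overnight RGS4 induction, 30 min dye load 37 °C, 20 min compound RT. Also added: carbachol, ECmax concentration. Measured by: Fluo4 fluorescence kinetic imaging of calcium. Evaluation: integrated calcium ratio converted to B score.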
RGS4 act valid – RGS4 activation, validation assay; HEK293 M3R/RGS4 inducible, carbachol calcium flux Fluo4; inhibition, % at 10 µM; shares compounds with RGS4 pot; 89% of 1,100 active;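 active = inhibition above 3 SD of the buffer control wells, cut at about 41% in these data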;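 also: signal is the integrated peak-minus-minimum Fluo4 fluorescence over baseline ratio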
RGS4 act ctr – activity in cells without induced RGS4 expression; shares compounds with RGS4 pot; HEK293 M3R non-induced RGS4, Fluo4 calcium flux; after carbachol challenge at its EC90; inhibition, % at 10 µM; 82% of 1,100 active;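 active = inhibition exceeding 3 SD of buffer-only control wells, cut at about 26% in these data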;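 also: percent drop in integrated peak-minus-baseline over baseline Fluo4 ratio after carbachol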
Numbers without * were called inactive; i = inactive; . = not tested or not shown.

SMILES | MrgX1 antag | RGS4 inh | MrgX1 PAM | MrgX1 agonist | RGS4 pot | RGS4 act valid | RGS4 act ctr
COc1cc(-c2noc(C)c2C#Cc2ccsc2)cc(OC)c1OC | i | i | i | i | i | . | .
COc1cccc(N2CCN(C(=O)CCNS(=O)(=O)c3ccc4c(c3)c(=O)n(C)c(=O)n4C)CC2)c1 | i | i | i | i | i | . | .
Oc1ccccc1-c1nc(NC2CCCC2)c2ccccc2n1 | i | i | i | i | -7.8* | 74* | 59*
COc1ccc(C(CNc2nc(-c3cccnc3)nc3ccccc23)N(C)C)cc1 (configuration not stated) | i | i | i | i | -9.3* | 60* | 84*
CC(=O)NCc1ccc(S(=O)(=O)NC(C)CCc2ccccc2)cc1 (configuration not stated) | i | i | i | i | i | . | .
O=C(NCCSCc1ccccc1)c1ccc(C2SCC(=O)N2Cc2ccccc2)cc1 (configuration not stated) | i | i | i | i | -11* | 88* | 42*
O=C(CNC(=O)C(c1ccccc1)c1ccccc1)N/N=C\c1cccc(O)c1 | i | i | i | i | i | . | .
C#CCOc1c(Cl)cc(/C=C2/C(=O)ON=C2C)cc1OC | i | i | i | i | i | . | .
COc1ccc(OC)c(C(=O)/C=C/c2cccnc2)c1 | i | i | i | i | i | . | .
Cc1cc(-c2nc(C)c(C(=O)NN)s2)no1 | i | i | i | i | i | . | .
NC(=O)N=Nc1c2[nH]c3ccccc3nc-2c2ccccc12 | i | i | i | i | -8.6* | 56* | 0
O=C(CNC1CCCCCC1)Nc1ccc(S(=O)(=O)NC2CC2)cc1 | i | i | i | i | -7.7* | 64* | 84*
O=C(NCc1ccncc1)c1ccccc1Nc1ccc(SC(F)F)cc1 | i | i | i | i | -8.9* | 92* | 85*
CSc1nc2cc(Oc3cccc(Cl)c3Cl)c(Cl)cc2[nH]1 | i | i | i | i | i | . | .
COc1ccccc1C(CNC(=O)C(C)(C)Oc1ccc(Cl)cc1)N1CCCC1 (configuration not stated) | i | i | i | i | -8.8* | 90* | 26*
CCC(C)c1ccc(NC(=O)C2CC3CCC2C3)cc1 (configuration not stated) | i | i | i | i | i | . | .
CCC(C)(C)NC(=O)C(c1ccc(OC)cc1)N(Cc1ccc(OC)cc1)C(=O)CCC(=O)Nc1cc(C)on1 (configuration not stated) | i | i | i | i | i | . | .
COc1cc(C(=O)Nc2ccc3c(c2)N(C(=O)CCN(C)C)c2ccccc2CC3)cc(OC)c1OC | i | i | i | i | -12* | 92* | 79*
Cc1occc1C(=O)NNC(=O)c1ccccc1[N+](=O)[O-] | i | i | i | i | i | . | .
Cc1cc(OCCCCCN2CCCC2)ccc1Cl | i | i | i | i | -9.5* | 80* | 27*
CN(C)c1ccc(N=Nc2ccccc2C(=O)OCC(=O)N(C)c2ccccc2)cc1 | i | i | i | i | i | . | .
C=CCn1c(SCCCCCC)nc(O)cc1=O | i | i | i | i | i | . | .
CC1CCCCN1C(=O)c1cc2nc(-c3ccccc3)cc(-c3ccccc3)n2n1 (configuration not stated) | i | i | i | i | -7.9* | 74* | 0
COc1ccc(C2C(C#N)=C(N)OC3=C2C(=O)CC(C)(C)C3)c([N+](=O)[O-])c1OC (configuration not stated) | i | i | i | i | i | . | .
O=C(NCc1ccc(/C=N\NC(=O)C(=O)Nc2ccccc2Br)o1)C(=O)Nc1ccccc1 | i | i | i | i | i | . | .
SMILES | MrgX1 antag | RGS4 inh | MrgX1 PAM | MrgX1 agonist | RGS4 pot | RGS4 act valid | RGS4 act ctr
O=C(Nc1ccc(Cl)c(Cl)c1)c1cccnc1 | i | i | i | i | i | . | .
Cn1c(=O)c2c(ncn2CCOc2ccc(Br)cc2)n(C)c1=O | i | i | i | i | i | . | .
C/C(=N\Nc1nc(-c2cc(C)ccc2C)cs1)c1cc2c(ccc3ccccc32)oc1=O | i | i | i | i | i | . | .
O=C1CCC(c2ccccc2)(C2CCN(Cc3ccccc3)CC2)C(=O)N1 (configuration not stated) | i | i | i | i | -7.8* | 94* | 94*
S=c1[nH]nc(-c2n[nH]c3c2CCC3)n1/N=C/C=C/c1ccco1 | i | i | i | i | -9.1* | 89* | 58*
Cc1cc(C)c2c(CN3CCN(Cc4ccc5c(c4)OCO5)CC3)cc(=O)oc2c1 | i | i | i | i | -8.7* | 91* | 52*
CCCCS/C(=C(/C#N)C(N)=O)c1cc2c([nH]1)CCCC2 | i | i | i | i | -8.2* | 94* | 92*
COc1cc(CNCCSc2nnnn2C)cc(Br)c1OCc1ccccc1F | i | i | i | i | i | . | .
CC(C)c1nnc(NC(=O)CC(=O)Nc2ccccc2C(=O)O)s1 | i | i | i | i | i | . | .
CCOc1ccc2nc(NC(=O)C3(C)CC3(Br)Br)sc2c1 (configuration not stated) | i | i | i | i | -8.1* | 68* | 84*
COc1ccc(Nc2nc(NCC3CCCO3)c3ccccc3n2)c(OC)c1 (configuration not stated) | i | i | i | i | -7.7* | 38* | 84*
COc1ccc2c(C)cc(N3CCCCCC3)nc2c1 | i | i | i | i | -11* | 92* | 75*
CCC(=O)N1c2ccc(S(=O)(=O)NCCc3ccccc3)cc2CC1C (configuration not stated) | i | i | i | i | i | . | .
c1ccc(CNc2ccccn2)cc1 | i | i | i | i | i | . | .
CC(C)(c1ccccc1)c1ccc(OCCn2cnc3ccccc3c2=O)cc1 | i | i | i | i | -8.8* | 90* | 58*
CCCc1ccc(-c2cc(C(=O)N3CCN(c4ccccn4)CC3)c3ccccc3n2)cc1 | i | i | i | i | -12* | 52* | 0
O=CNC(Cc1ccccc1)C(=O)O (configuration not stated) | i | i | i | i | i | . | .
CC(=O)Nc1ccc(OCCCNC(=O)c2c(-c3ccccc3)noc2C)cc1 | i | i | i | i | -8.6* | 0 | 0
Cc1ccc(N2CCN(C(=O)c3cc(COc4c(C)cccc4C)on3)CC2)c(C)c1 | i | i | i | i | -7.7* | 70* | 32*

Compound activity: PubChem BioAssay, Johns Hopkins Ion Channel Center
